Reference: ChEMBL document CHEMBL3352233, “N-[6-(4-butanoyl-5-methyl-1H-pyrazol-1-yl)pyridazin-3-yl]-5-chloro-1-[2-(4-methylpiperazin-1-yl)-2-oxoethyl]-1H-indole-3-carboxamide (SAR216471), a novel intravenous and oral, reversible, and directly acting P2Y12 antagonist” (J Med Chem, 2014)

Columns and labels:
[1] = Metabolic stability in rat liver microsomes assessed as compound metabolism after 20 mins incubation in presence of 1 mM NADPH; type: ADME; settings: liver microsomes, read-out: Drug metabolism
Summary of the method: (§1)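 Hepatic microsomal fractions are incubated with compound for 20 min with 1 mM NADPH. Result is reported as % metabolized, i.e. 100 minus % unchanged compound.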

[2] = Metabolic stability in human liver microsomes assessed as compound metabolism after 20 mins incubation in presence of 1 mM NADPH; type: ADME; settings: liver microsomes, read-out: Drug metabolism; summary of the method: as §1
Rattus norvegicus [3] = assay: Ex vivo inhibition of platelet aggregation in Sprague-Dawley rat at 10 mg/kg, po after 2 hrs; type: functional; settings: Rattus norvegicus, Sprague-Dawley, po, 2 h
Summary of the method: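 Male Sprague−Dawley rats (250−300 g), 6 per batch, are dosed by stomach tube at 10 mL/kg of a 1 mg/mL solution in 5% glucose water containing 5% Cremophor and 3% glycofurol. At 2 h, aortic blood is drawn into 3.8% citrate (1:9) under pentobarbital. PRP is prepared at 300g for 5 min. ADP aggregation is read as the 6-min absorbance AUC and expressed as % inhibition.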

[4] = Solubility in water at pH 4.9; type: physicochemical
P2Y purinoceptor 12 = P2Y purinoceptor 12 (Homo sapiens, UniProt Q9H244); assay: Displacement of [33P]2MeS-ADP from P2Y12 receptor (unknown origin) transfected in CHO cells after 30 mins by scintillation counting analysis; type: cell-based
Summary of the method: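 P2Y12-expressing CHO cells (35 × 10³/sample) in PBS with 1 mM EDTA and 0.2% BSA are exposed to compound for 30 min. [³³P]2-MeS-ADP (0.16 nM) is then added for 15 min at 20 °C, in triplicate. Filtration separates free from bound ligand, followed by scintillation counting. Nonspecific binding uses 1 mM unlabeled ADP. IC50 comes from a four-parameter logistic fit with asymptotes fixed at 0 and 100. n = 2.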

[5] = Permeability across human Caco2 cells; type: ADME, cell-based; settings: Caco-2, read-out: permeability
Summary of the method: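 Permeation is measured across a Caco2 cell monolayer and reported in 10⁻⁷ cm·s⁻¹.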

Rattus norvegicus [6] = assay: Ex vivo inhibition of platelet aggregation in Sprague-Dawley rat at 1 mg/kg, iv after 30 mins; type: functional; settings: 0.5 h
Summary of the method: (§2)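 Male Sprague−Dawley rats (250−300 g) receive compound iv. At 30 min, under pentobarbital anesthesia, blood is taken from the abdominal aorta into 3.8% citrate (1:9). PRP is prepared at 300g for 5 min. ADP-induced aggregation is measured, using the area under the absorbance curve over 6 min, and expressed as % inhibition.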

Rattus norvegicus [7] = assay: Ex vivo inhibition of platelet aggregation in Sprague-Dawley rat at 10 mg/kg, po after 6 hrs; type: functional; settings: Rattus norvegicus, Sprague-Dawley, po, 6 h
Summary of the method: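 Time-course study in Sprague−Dawley rats after a 10 mg/kg oral dose in glucose/Cremophor/glycofurol vehicle. Aortic citrated blood is sampled at intervals over the hours after dosing. PRP is prepared at 300g for 5 min. ADP-induced aggregation is measured as the 6-min absorbance AUC and reported as % inhibition.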

Rattus norvegicus [8] = assay: Ex vivo inhibition of platelet aggregation in Sprague-Dawley rat at 10 mg/kg, iv after 30 mins; type: functional; settings: 0.5 h; summary of the method: as §2
Rattus norvegicus [9] = assay: Ex vivo inhibition of platelet aggregation in Sprague-Dawley rat at 3 mg/kg, iv after 30 mins; type: functional; settings: 0.5 h; summary of the method: as §2
[10] = Solubility in water at final pH; type: physicochemical
Rattus norvegicus [11] = assay: Toxicity in rat assessed as damaged organ at 30 mg/kg, po after 7 days; type: organism-based; design: dose 30 mg/kg, route oral; settings: in vivo, 168 h
Summary of the method: (§3)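 Rats are dosed daily for 7 days, orally (30 and 100 mg/kg) or iv (3 and 10 mg/kg). Target organs are examined for damage. Plasma AUC(0−24) is compared between day 1 and day 7.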

Rattus norvegicus [12] = assay: Ex vivo inhibition of platelet aggregation in Sprague-Dawley rat at 0.1 mg/kg, iv after 5 mins
Canis familiaris [13] = assay: Toxicity in conscious telemetered mongrel dog assessed as hemodynamic effect at 100 mg/kg, po after 24 hrs; type: organism-based, Canis lupus familiaris; design: dose 100 mg/kg, route oral; settings: in vivo
Canis familiaris [14] = assay: Toxicity in conscious telemetered mongrel dog assessed as electrocardiographic effect at 100 mg/kg, po after 24 hrs; type: organism-based, Canis lupus familiaris; design: dose 100 mg/kg, route oral; settings: in vivo
Rattus norvegicus [15] = assay: Toxicity in rat assessed as damaged organ at 3 mg/kg, iv after 7 days; type: organism-based; design: dose 3 mg/kg, route intravenous; settings: in vivo, 168 h; summary of the method: as §3
Hepatocyte [16] = assay: Intrinsic metabolic clearance in human hepatocytes measured per 10^6 cells after 24 hrs; type: ADME, cell-based
Summary of the method: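 Human hepatocytes incubated with compound for 24 h to measure in vitro metabolism. Clearance reported in mL·h⁻¹·(10⁶ hepatocytes)⁻¹.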

Rattus norvegicus [17] = assay: Ex vivo inhibition of platelet aggregation in Sprague-Dawley rat at 0.3 mg/kg, iv after 5 mins
Rattus norvegicus [18] = assay: Ratio of AUC (0 to 24 hrs) in rat dosed as 7 day repeated administration to AUC (0 to 24 hrs) in rat administered as single dose; settings: in vivo
[19] = Metabolic stability in mouse liver microsomes assessed as compound metabolism after 20 mins incubation in presence of 1 mM NADPH; type: ADME; settings: read-out: Drug metabolism
Summary of the method: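 Compound incubated with mouse hepatic microsomal fractions for 20 min with 1 mM NADPH. Read-out is % metabolism, meaning 100 minus % unchanged compound.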

Hepatocyte [20] = assay: Intrinsic metabolic clearance in human hepatocytes measured assessed as CYP3A4 contribution per 10^6 cells after 24 hrs; type: ADME, cell-based
Canis familiaris [21] = assay: Toxicity in conscious telemetered mongrel dog assessed as body temperature at 100 mg/kg, po after 24 hrs; type: organism-based, Canis lupus familiaris; design: dose 100 mg/kg, route oral; settings: in vivo
Rattus norvegicus [22] = assay: Toxicity in rat assessed as damaged organ at 10 mg/kg, iv after 7 days; type: organism-based; design: dose 10 mg/kg, route intravenous; settings: in vivo, 168 h; summary of the method: as §3
Rattus norvegicus [23] = assay: Ex vivo inhibition of platelet aggregation in po dosed Sprague-Dawley rat after 2 hrs; type: functional
Summary of the method: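 Oral gavage in male Sprague−Dawley rats (250−300 g, 6 per batch), vehicle 5% glucose water with 5% Cremophor and 3% glycofurol. Blood is collected 2 h after dosing from the abdominal aorta into 3.8% citrate under pentobarbital. PRP is prepared at 300g for 5 min. ADP-induced aggregation is quantified as the 6-min absorbance AUC, given as % inhibition.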

[24] = Plasma concentration in conscious telemetered mongrel dog at 100 mg/kg, po after 4 hrs; type: ADME, organism-based, Canis lupus familiaris; design: dose 100 mg/kg, route oral
Rattus norvegicus [25] = assay: Ex vivo inhibition of platelet aggregation in Sprague-Dawley rat at 30 mg/kg, po after 2 hrs
Rattus norvegicus [26] = assay: Toxicity in rat assessed as damaged organ at 100 mg/kg, po after 7 days; type: organism-based; design: dose 100 mg/kg, route oral; settings: in vivo, 168 h; summary of the method: as §3

P2Y purinoceptor 12, sequence (Q9H244 whole entry): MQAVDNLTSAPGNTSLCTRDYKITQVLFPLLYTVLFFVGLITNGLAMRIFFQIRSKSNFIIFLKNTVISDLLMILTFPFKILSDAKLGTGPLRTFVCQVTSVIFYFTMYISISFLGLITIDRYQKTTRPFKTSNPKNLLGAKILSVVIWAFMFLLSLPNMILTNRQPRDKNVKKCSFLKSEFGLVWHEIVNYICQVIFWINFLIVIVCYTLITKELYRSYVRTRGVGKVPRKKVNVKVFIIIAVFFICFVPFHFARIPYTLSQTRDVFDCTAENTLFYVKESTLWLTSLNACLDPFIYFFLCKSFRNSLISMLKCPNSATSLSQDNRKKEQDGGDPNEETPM

metabolised at 20 min [1] [%]	metabolised at 20 min [2] [%]	IC50 (P2Y purinoceptor 12) [µM]	Papp [5] [×10⁻⁶ cm/s]	Compound	inhibition in vivo at 10 mg/kg (Rattus norvegicus [3]) [%]	inhibition in vivo at 1 mg/kg (Rattus norvegicus [6]) [%]	inhibition in vivo at 10 mg/kg (Rattus norvegicus [7]) [%]	inhibition in vivo at 10 mg/kg (Rattus norvegicus [8]) [%]	inhibition in vivo at 3 mg/kg (Rattus norvegicus [9]) [%]	further results
41	39	0.031	4	CCCC(=O)c1cnn(-c2ccc(NC(=O)c3cn(CC(=O)N4CCN(C)CC4)c4ccc(C)cc34)cc2)c1C.Cl	33					solubility [4]: 760 µg/mL
14	36	0.027	1.6	CCCC(=O)c1cnn(-c2ccc(NC(=O)c3cn(CC(=O)N4CCN(C)CC4)c4ccc(Cl)cc34)cc2)c1C	50	53	51	86	70	
64	59	0.031	18.6	CCCC(=O)c1cnn(-c2ccc(NC(=O)c3cn(CC(=O)N(C)C)c4cc(C)c(C)cc34)cc2)c1C						solubility [10]: < 10 µg/mL
11	29	0.017	0.8	CCCC(=O)c1cnn(-c2ccc(NC(=O)c3cn(CC(=O)N4CCN(C)CC4)c4ccc(Cl)cc34)nn2)c1C		75	74	92	86	Activity (Rattus norvegicus [11]): Non-toxic; inhibition in vivo at 0.1 mg/kg (Rattus norvegicus [12]): 37%; Activity (Canis familiaris [13]): Non-toxic; Activity (Canis familiaris [14]): Non-toxic; Activity (Rattus norvegicus [15]): Non-toxic; CLH (Hepatocyte [16]): 0.085 mL/h; inhibition in vivo at 0.3 mg/kg (Rattus norvegicus [17]): 63%; Ratio (Rattus norvegicus [18]): 1.3; metabolised at 20 min [19]: 4%; Activity (Hepatocyte [20]): 43%; Activity (Canis familiaris [21]): Non-toxic; Activity (Rattus norvegicus [22]): Non-toxic; ED50 (Rattus norvegicus [23]): 2.75 mg/kg; inhibition (Rattus norvegicus [23]): Dose-dependent effect; concentration at 4 h [24]: 4.2 µM; inhibition in vivo at 30 mg/kg (Rattus norvegicus [25]): 85%; Activity (Rattus norvegicus [26]): Non-toxic
